# Measurements as given in ChEMBL document CHEMBL3739417, “Synthesis and biological evaluation of novel 4,5-disubstituted 2H-1,2,3-triazoles as cis-constrained analogues of combretastatin A-4” (2015).
# Legend:
# Type in all cases: functional
# KM12 = test: Growth inhibition of human KM12 cells after 48 hrs by sulforhodamine B assay; details: KM12, 48 h
# Method in brief: (§1)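 NCI-60 panel screen by SRB assay (Rubinstein method). Percentage growth taken from optical density of SRB colour, read before and 48 hrs after exposure to compound or vehicle control. All analogues first screened at 10^-5 M. Analogues giving 60% growth inhibition at that level in at least eight lines then went to a five-concentration dose-response study.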
# MDA-MB-468 = test: Growth inhibition of human MDA-MB-468 cells after 48 hrs by sulforhodamine B assay; details: MDA-MB-468, 48 h; method in brief: as §1
# U-251 = test: Growth inhibition of human U251 cells after 48 hrs by sulforhodamine B assay; details: U-251, 48 h; method in brief: as §1
# A498 = test: Growth inhibition of human A498 cells after 48 hrs by sulforhodamine B assay; details: A498, 48 h
# Method in brief: (§2)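 NCI-60 sulforhodamine B screen. Compounds were first tested at a single dose of 10⁻⁵ M; hits, defined as ≥60% growth inhibition in at least eight lines, went on to a five-concentration dose–response. SRB optical density was read before and 48 h after exposure to compound or vehicle. Percentage growth was calculated from OD.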
# [1] = Growth inhibition of human SF268 cells after 48 hrs by sulforhodamine B assay; details: SF-268, 48 h; method in brief: as §1
# [2] = Growth inhibition of human DU145 cells after 48 hrs by sulforhodamine B assay; details: DU-145, 48 h; method in brief: as §1
# [3] = Growth inhibition of human HOP62 cells after 48 hrs by sulforhodamine B assay; details: HOP-62, 48 h; method in brief: as §1
# [4] = Growth inhibition of human PC3 cells after 48 hrs by sulforhodamine B assay; details: PC-3, 48 h; method in brief: as §1
# [5] = Growth inhibition of human OVCAR3 cells after 48 hrs by sulforhodamine B assay; details: OVCAR-3, 48 h; method in brief: as §2
# SK-MEL-2 = test: Growth inhibition of human SK-MEL-2 cells after 48 hrs by sulforhodamine B assay; details: SK-MEL-2, 48 h; method in brief: as §1
# [6] = Growth inhibition of human UO31 cells after 48 hrs by sulforhodamine B assay; details: UO-31, 48 h; method in brief: as §1
# [7] = Growth inhibition of human RPMI8226 cells after 48 hrs by sulforhodamine B assay; details: RPMI-8226, 48 h; method in brief: as §1
# [8] = Growth inhibition of human IGROV1 cells after 48 hrs by sulforhodamine B assay; details: IGROV-1, 48 h; method in brief: as §1
# NCI-H23 = test: Growth inhibition of human NCI-H23 cells after 48 hrs by sulforhodamine B assay; details: NCI-H23, 48 h; method in brief: as §1
# [9] = Growth inhibition of human COLO205 cells after 48 hrs by sulforhodamine B assay; details: COLO 205, 48 h; method in brief: as §1
# [10] = Growth inhibition of human HL-60(TB) cells after 48 hrs by sulforhodamine B assay; details: HL-60, 48 h; method in brief: as §1
# MCF7 = test: Growth inhibition of human MCF7 cells after 48 hrs by sulforhodamine B assay; details: MCF7, 48 h; method in brief: as §1
# NCI-H460 = test: Growth inhibition of human NCI-H460 cells after 48 hrs by sulforhodamine B assay; details: NCI-H460, 48 h; method in brief: as §1
# A549 = test: Growth inhibition of human A549/ATCC cells after 48 hrs by sulforhodamine B assay; details: A549, 48 h; method in brief: as §1
# [11] = Growth inhibition of human LOXIMVI cells after 48 hrs by sulforhodamine B assay; details: LOX IMVI; method in brief: as §1
# SR = test: Growth inhibition of human SR cells after 48 hrs by sulforhodamine B assay; method in brief: as §1
# [12] = Growth inhibition of human HCT15 cells after 48 hrs by sulforhodamine B assay; details: HCT-15, 48 h; method in brief: as §1
# [13] = Growth inhibition of human NCI-ADR-RES cells after 48 hrs by sulforhodamine B assay; method in brief: as §1
# [14] = Growth inhibition of human HOP92 cells after 48 hrs by sulforhodamine B assay; details: HOP-92, 48 h; method in brief: as §1
# K562 = test: Growth inhibition of human K562 cells after 48 hrs by sulforhodamine B assay; details: K562, 48 h; method in brief: as §1
# [15] = Growth inhibition of human HCC2998 cells after 48 hrs by sulforhodamine B assay; details: HCC 2998, 48 h; method in brief: as §1
# ACHN = test: Growth inhibition of human ACHN cells after 48 hrs by sulforhodamine B assay; method in brief: as §1
# CAKI-1 = test: Growth inhibition of human CAKI-1 cells after 48 hrs by sulforhodamine B assay; details: CAKI-1, 48 h; method in brief: as §1
# [16] = Growth inhibition of human SF295 cells after 48 hrs by sulforhodamine B assay; details: SF-295, 48 h; method in brief: as §1
# [17] = Growth inhibition of human SNB75 cells after 48 hrs by sulforhodamine B assay; details: SNB-75, 48 h; method in brief: as §1
# MDA-MB-231 = test: Growth inhibition of human MDA-MB-231 cells after 48 hrs by sulforhodamine B assay; details: MDA-MB-231, 48 h; method in brief: as §1
# HT-29 = test: Growth inhibition of human HT-29 cells after 48 hrs by sulforhodamine B assay; details: HT-29, 48 h; method in brief: as §1
# [18] = Growth inhibition of human HCT116 cells after 48 hrs by sulforhodamine B assay; details: HCT-116, 48 h; method in brief: as §1
# [19] = Growth inhibition of human SW620 cells after 48 hrs by sulforhodamine B assay; details: SW-620, 48 h; method in brief: as §1
# MDA-MB-435 = test: Growth inhibition of human MDA-MB-435 cells after 48 hrs by sulforhodamine B assay; details: MDA-MB-435, 48 h; method in brief: as §2
# CCRF-CEM = test: Growth inhibition of human CCRF-CEM cells after 48 hrs by sulforhodamine B assay; method in brief: as §1
# [20] = Growth inhibition of human SKOV3 cells after 48 hrs by sulforhodamine B assay; details: SK-OV-3, 48 h; method in brief: as §1
# [21] = read-out: LD50 (the source's name)
compound,measurement,setting,value
COc1ccc(-c2n[nH]nc2-c2cc(OC)cc(OC)c2)cc1,GI50,KM12,0.03 µM
same,LC50 (concentration killing 50% of cells),KM12; read-out: LD50,> 100 µM
same,GI50,MDA-MB-468,0.023 µM
same,CC50,MDA-MB-468; [21],> 100 µM
same,GI50,U-251,0.038 µM
same,CC50,U-251; [21],> 100 µM
same,GI50,A498,< 0.01 µM
same,LC50 (50% net cell kill),A498; read-out: LD50,> 100 µM
same,GI50,[1],0.177 µM
same,CC50,[1]; [21],> 100 µM
same,GI50,[2],0.045 µM
same,CC50,[2]; [21],> 100 µM
same,GI50,[3],0.025 µM
same,LC50 (concentration killing 50% of cells),[3]; read-out: LD50,> 100 µM
same,GI50,[4],0.042 µM
same,CC50,[4]; [21],> 100 µM
same,GI50,[5],0.024 µM
same,LC50 (concentration giving 50% net cell kill),[5]; read-out: LD50,> 100 µM
same,GI50,SK-MEL-2,0.056 µM
same,CC50,SK-MEL-2; [21],> 100 µM
same,GI50,[6],0.02 µM
same,LC50 (concentration killing 50% of cells),[6]; read-out: LD50,> 100 µM
same,GI50,[7],0.037 µM
same,CC50,[7]; [21],> 100 µM
same,GI50,[8],0.051 µM
same,CC50,[8]; [21],> 100 µM
same,GI50,NCI-H23,0.038 µM
same,LC50 (concentration giving 50% cell kill),NCI-H23; read-out: LD50,> 100 µM
same,GI50,[9],0.149 µM
same,CC50,[9]; [21],> 100 µM
same,GI50,[10],0.023 µM
same,CC50,[10]; [21],> 100 µM
same,GI50,MCF7,0.025 µM
same,CC50,MCF7; [21],> 100 µM
same,GI50,NCI-H460,0.034 µM
same,CC50,NCI-H460; [21],> 100 µM
same,GI50,A549,0.037 µM
same,CC50,A549; [21],> 100 µM
same,GI50,[11],0.076 µM
same,CC50,[11]; [21],> 100 µM
same,GI50,SR,< 0.01 µM
same,LC50 (concentration giving 50% net cell kill),SR; read-out: LD50,> 100 µM
same,GI50,[12],< 0.01 µM
same,CC50,[12]; [21],> 100 µM
same,GI50,[13],< 0.01 µM
same,CC50,[13]; [21],> 100 µM
same,GI50,[14],< 0.01 µM
same,CC50,[14]; [21],> 100 µM
same,GI50,K562,< 0.01 µM
same,CC50,K562; [21],> 100 µM
same,GI50,[15],0.046 µM
same,CC50,[15]; [21],> 100 µM
same,GI50,ACHN,0.145 µM
same,CC50,ACHN; [21],> 100 µM
same,GI50,CAKI-1,0.05 µM
same,CC50,CAKI-1; [21],> 100 µM
same,GI50,[16],0.011 µM
same,CC50,[16]; [21],> 100 µM
same,GI50,[17],0.014 µM
same,CC50,[17]; [21],> 100 µM
same,GI50,MDA-MB-231,0.046 µM
same,CC50,MDA-MB-231; [21],> 100 µM
same,GI50,HT-29,0.048 µM
same,LC50 (concentration killing 50% of cells),HT-29; read-out: LD50,> 100 µM
same,GI50,[18],< 0.01 µM
same,CC50,[18]; [21],> 100 µM
same,GI50,[19],0.03 µM
same,LD50 (concentration killing 50% of cells),[19],> 100 µM
same,GI50,MDA-MB-435,< 0.01 µM
same,TGI,MDA-MB-435,0.01 µM
same,LC50 (concentration killing 50% of cells),MDA-MB-435; read-out: LD50,> 100 µM
same,GI50,CCRF-CEM,0.032 µM
same,LC50 (concentration killing 50% of cells),CCRF-CEM; read-out: LD50,> 100 µM
same,GI50,[20],0.046 µM
same,LC50 (concentration killing 50% of cells),[20]; read-out: LD50,> 100 µM
